The target of assay [1] is T1, Rap guanine nucleotide exchange factor 3 (Homo sapiens) (UniProt O95398).
T1 sequence (whole entry): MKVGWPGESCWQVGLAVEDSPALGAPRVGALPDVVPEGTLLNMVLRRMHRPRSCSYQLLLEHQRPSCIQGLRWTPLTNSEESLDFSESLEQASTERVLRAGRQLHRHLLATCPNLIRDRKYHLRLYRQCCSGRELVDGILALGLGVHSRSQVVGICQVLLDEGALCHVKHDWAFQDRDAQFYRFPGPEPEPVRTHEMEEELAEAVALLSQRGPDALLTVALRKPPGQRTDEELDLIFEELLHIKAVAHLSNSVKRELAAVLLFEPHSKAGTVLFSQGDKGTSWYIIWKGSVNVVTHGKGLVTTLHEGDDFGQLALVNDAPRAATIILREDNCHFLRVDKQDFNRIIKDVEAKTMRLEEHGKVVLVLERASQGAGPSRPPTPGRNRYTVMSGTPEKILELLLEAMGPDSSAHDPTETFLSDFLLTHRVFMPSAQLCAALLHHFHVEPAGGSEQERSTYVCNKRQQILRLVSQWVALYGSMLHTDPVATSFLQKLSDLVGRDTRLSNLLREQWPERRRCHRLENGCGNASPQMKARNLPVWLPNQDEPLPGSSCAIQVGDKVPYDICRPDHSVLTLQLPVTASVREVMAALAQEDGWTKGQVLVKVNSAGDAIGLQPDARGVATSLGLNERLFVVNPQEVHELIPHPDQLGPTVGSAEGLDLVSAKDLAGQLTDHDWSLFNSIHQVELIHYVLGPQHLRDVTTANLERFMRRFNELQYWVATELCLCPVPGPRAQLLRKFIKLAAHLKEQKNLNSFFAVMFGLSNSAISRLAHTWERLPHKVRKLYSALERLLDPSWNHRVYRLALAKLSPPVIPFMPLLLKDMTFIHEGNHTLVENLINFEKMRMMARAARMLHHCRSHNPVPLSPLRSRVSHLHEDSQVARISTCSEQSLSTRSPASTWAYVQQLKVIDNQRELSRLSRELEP
Description: Binding affinity to GST-tagged human EPAC1 CNBD (149 to 318 residues)expressed in Escherichia coli BL21 (DE3) assessed as induction Intermolecular NOEs peaks in PBC and BBR residues by 15N-NOESY-HSQC NMR spectroscopy.

The target in assay [2] is T1, Rap guanine nucleotide exchange factor 3 (Homo sapiens). Description: Binding affinity to GST-tagged human EPAC1 CNBD (149 to 318 residues)expressed in Escherichia coli BL21 (DE3) assessed as compound binding to base binding region incubated for 30 mins by CHESPA method.
For assay [3] the target is unchanged. Description: Binding affinity to GST-tagged human EPAC1 CNBD (149 to 318 residues) expressed in Escherichia coli BL21 (DE3) incubated for 30 mins by 1H,15N-HSQC NMR spectroscopy.
Assay [4] has the same target. Description: Binding affinity to GST-tagged human EPAC1 CNBD (149 to 318 residues)expressed in Escherichia coli BL21 (DE3) assessed as compound binding to phosphate binding cassette region incubated for 30 mins by CHESPA method.
For assay [5], the target named is T2, Rap guanine nucleotide exchange factor 3 (Homo sapiens, UniProt O95398).
T2 sequence (O95398 whole entry): T1 sequence (whole entry)
Description: Binding affinity to GST-tagged human EPAC1 CNBD (149 to 318 residues) expressed in Escherichia coli BL21 (DE3) incubated for 30 mins by 8-NBD-cAMP based competitive fluorescence assay.

Assay [6] addresses T1, Rap guanine nucleotide exchange factor 3 (Homo sapiens). Description: Binding affinity to GST-tagged human EPAC1 CNBD (149 to 318 residues)expressed in Escherichia coli BL21 (DE3) assessed as induction of perturbation of allosteric network sites by CHESCA method.
For assay [7], the target named is Rap guanine nucleotide exchange factor 3 (Homo sapiens, UniProt O95398, L273W). Description: Binding affinity to GST-tagged human EPAC1 L273W mutant expressed in Escherichia coli BL21 (DE3) incubated for 30 mins by 8-NBD-cAMP based competitive fluorescence assay. The method, boiled down:
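Competitive displacement of 8-NBD-cAMP from the L273W mutant of the 149–318 construct, titrating ligand in Tris pH 7.6 buffer. […] Percent bound 8-NBD-cAMP was plotted against total ligand and fitted to a competitive-binding cubic solution to give Kd.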

Assay [8] addresses T1, Rap guanine nucleotide exchange factor 3 (Homo sapiens). Description: Binding affinity to GST-tagged human EPAC1 CNBD (149 to 318 residues)expressed in Escherichia coli BL21 (DE3) assessed as binding to R279 Guanidinium residue by guanidinium HSQC NMR spectroscopy. The gist of the method:
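Human EPAC1 residues 149–318, wild type and R279A mutant, expressed GST-tagged in E. coli BL21(DE3) in 15N or 15N/13C M9 medium. GST tag removed by thrombin; protein purified by glutathione and anion-exchange steps. Guanidinium HSQC spectra of apo or ligand-saturated protein recorded at 700 MHz and 306 K in 50 mM Tris, 50 mM NaCl, 1 mM DTT, pH 7.6. Ligand came from a DMSO-d6 stock, with matching DMSO-d6 added to apo and cAMP-bound controls.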

Assay [9] has the same target. Description: Binding affinity to GST-tagged human EPAC1 CNBD (149 to 318 residues)expressed in Escherichia coli BL21 (DE3) assessed as induction of conformational changes in compound by NOESY NMR spectroscopy.
The target is the same in assay [10]. Description: Binding affinity to GST-tagged human EPAC1 CNBD (149 to 318 residues)expressed in Escherichia coli BL21 (DE3) assessed as compound binding to cAMP-binding sites incubated for 30 mins by CHESPA method.
The target is the same in assay [11]. Description: Binding affinity to GST-tagged human EPAC1 CNBD (149 to 318 residues)expressed in Escherichia coli BL21 (DE3) by STD and guanidinium HSQC NMR analysis.

The source made the active and inactive calls. No cut-off for these calls is given here.

One may read the Kd as the concentration at which binding is half-saturated. Higher therefore signals a looser complex.

Sequence of Rap guanine nucleotide exchange factor 3 (Homo sapiens, UniProt O95398, L273W) (O95398 whole entry L273W): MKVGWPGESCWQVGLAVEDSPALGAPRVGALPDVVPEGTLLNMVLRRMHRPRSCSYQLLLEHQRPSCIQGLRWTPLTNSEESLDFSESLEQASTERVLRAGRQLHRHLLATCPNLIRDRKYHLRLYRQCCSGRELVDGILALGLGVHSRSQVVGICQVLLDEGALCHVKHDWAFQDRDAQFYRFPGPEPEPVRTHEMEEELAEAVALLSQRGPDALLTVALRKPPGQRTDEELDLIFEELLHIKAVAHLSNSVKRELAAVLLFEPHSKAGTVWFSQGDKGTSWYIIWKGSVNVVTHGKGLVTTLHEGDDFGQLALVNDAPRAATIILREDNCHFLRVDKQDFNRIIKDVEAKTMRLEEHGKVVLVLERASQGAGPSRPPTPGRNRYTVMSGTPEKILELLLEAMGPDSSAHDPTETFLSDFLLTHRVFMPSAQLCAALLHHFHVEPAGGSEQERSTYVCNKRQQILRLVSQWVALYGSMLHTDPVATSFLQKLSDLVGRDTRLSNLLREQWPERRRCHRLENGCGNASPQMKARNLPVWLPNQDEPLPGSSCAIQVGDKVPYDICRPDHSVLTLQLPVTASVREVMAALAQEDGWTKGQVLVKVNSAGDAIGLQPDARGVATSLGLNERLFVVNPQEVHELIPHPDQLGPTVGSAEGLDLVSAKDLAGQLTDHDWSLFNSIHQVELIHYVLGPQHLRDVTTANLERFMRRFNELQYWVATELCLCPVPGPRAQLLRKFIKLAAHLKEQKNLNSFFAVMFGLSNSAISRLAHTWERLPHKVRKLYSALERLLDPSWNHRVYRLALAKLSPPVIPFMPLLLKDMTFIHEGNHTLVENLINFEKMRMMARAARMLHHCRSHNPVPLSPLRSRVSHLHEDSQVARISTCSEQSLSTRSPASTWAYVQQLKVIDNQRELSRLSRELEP

Regarding `COc1ccc(S(=O)(=O)NC(=O)COc2ccc3ccccc3c2)cc1OC`, in assay [1], the outcome was Active.

As for `COc1ccc(OC)c(S(=O)(=O)NC(=O)COc2ccc3ccccc3c2)c1`, the result in [1] was Active.

`COc1ccc(S(=O)(=O)NC(=O)COc2ccc3ccccc3c2)c(OC)c1`: the result in assay [1] was Active.

For the compound `Cc1ccc(S(=O)(=O)NC(=O)COc2ccc3ccccc3c2)c(C)c1`, the result in assay [2], in assay [3], in assay [4], in assay [6], in assay [8] and in assay [9] was Active. The result in [1], in [10] and in assay [11] was Active. Further, the Kd in assay [5] worked out at 6.6 µM; in assay [7], 4.9 µM.

For the compound `Nc1ncnc2c1ncn2[C@@H]1O[C@@H]2CO[P@@](O)(=S)O[C@H]2[C@H]1O`, the outcome in assay [8] was Active.

Source of the values: ChEMBL document CHEMBL4602718, “Mechanism of Action of an EPAC1-Selective Competitive Partial Agonist” (J Med Chem, 2020).
